The values below come from ChEMBL document CHEMBL3421619, “Nicotinic Acid Adenine Dinucleotide Phosphate Analogues Substituted on the Nicotinic Acid and Adenine Ribosides. Effects on ReceptorMediated Ca²⁺ Release” (J Med Chem, 2015).

Test [1] concerns Strongylocentrotus purpuratus. Briefly: Displacement of [32P]NAADP from NAADP receptor in Strongylocentrotus purpuratus egg homogenates incubated for 90 mins by liquid scintillation counting method relative to NAADP. A digest of the protocol:
(§1)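 Competition binding in filter plates: S. purpuratus egg homogenate incubated 90 min simultaneously with 0.2 nM [32P]NAADP and seven concentrations of test ligand; filtered, washed, filter-bound radioactivity counted by liquid scintillation; IC50 ± SEM with n; fold values relative to NAADP.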

Test [2] is described as follows: Activation of NAADP receptor in Strongylocentrotus purpuratus egg homogenates assessed as Ca2+ release by Fluo-3 dye based fluorometric assay. In a few lines:
(§2)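 Egg homogenate microsomes from S. purpuratus loaded with Ca2+ in presence of ATP and 3 μM fluo-3; analogue added at a range of concentrations and released Ca2+ read as fluorescence increase (excitation 490 nm, emission 535 nm) on a plate reader; pH 7.2; triplicate; EC50 from concentration–response; fold values relative to NAADP.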

A short description of test [3]: Displacement of [32P]NAADP from NAADP receptor in Strongylocentrotus purpuratus egg homogenates incubated for 90 mins by liquid scintillation counting method. A digest of the protocol: as §1
Test [4] relates to Strongylocentrotus purpuratus. The test is described as follows: Desensitization of NAADP receptor in Strongylocentrotus purpuratus egg homogenates assessed as inhibition of NAADP-induced Ca2+ release pre-treated for 7 mins before NAADP addition by Fluo-3 dye based fluorometric assay relative to NAADP. A digest of the protocol:
(§3)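 S. purpuratus egg homogenates pretreated 7 min with varying analogue concentrations, then challenged with saturating NAADP (1 μM); Ca2+ release read by fluo-3 fluorescence (ex 490/em 535 nm); IC50 for inhibition of release from concentration–response, triplicate, reported ± SEM with n; fold values relative to NAADP.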

A short description of test [5]: Desensitization of NAADP receptor in Strongylocentrotus purpuratus egg homogenates assessed as inhibition of NAADP-induced Ca2+ release pre-treated for 7 mins before NAADP addition by Fluo-3 dye based fluorometric assay. In a few lines: as §3
Test [6] has as its system Strongylocentrotus purpuratus. The test is described as follows: Activation of NAADP receptor in Strongylocentrotus purpuratus egg homogenates assessed as Ca2+ release by Fluo-3 dye based fluorometric assay relative to NAADP. In a few lines:
as §2

Test [7] deals with Strongylocentrotus purpuratus. The test is described as follows: Ratio of activation of NAADP receptor in Strongylocentrotus purpuratus egg homogenates by Ca2+ release assay to IC50 for NAADP receptor in Strongylocentrotus purpuratus egg homogenates by [32P]NAADP binding assay.
In test [8] the test system is Strongylocentrotus purpuratus. Briefly: Ratio of activation of NAADP receptor in Strongylocentrotus purpuratus egg homogenates by Ca2+ release assay to IC50 for desensitization of NAADP receptor in Strongylocentrotus purpuratus egg homogenates by Ca2+ release assay.
Test [9] can be described thus: Activation of NAADP receptor in sea urchin egg homogenates assessed as Ca2+ release. Format: tissue-based, Echinoidea. A digest of the protocol: as §2

Each structure is given as a SMILES string.

A word on the EC50: it is the concentration giving half of the maximal effect. For orientation: IC50 means the concentration that inhibits the measured activity by half.

Turning to `CC(=O)NCCCc1cc(C(=O)O)c[n+]([C@H]2O[C@@H](COP(=O)(O)OP(=O)([O-])OC[C@H]3O[C@@H](n4cnc5c(N)ncnc54)[C@H](OP(=O)(O)O)[C@@H]3O)[C@H](O)[C@@H]2O)c1`, the values for the Ratio IC50 in test [1] and in test [4] were 4880 and 2620, respectively. Besides, the EC50 in test [2] amounted to 41.7 µM. Besides, the values for the IC50 in test [3] and in test [5] were 1.8 µM and 1.23 µM, respectively. In addition, the Ratio EC50 in [6] turned out to be 1620.

For `CSc1cc(C(=O)O)c[n+]([C@H]2O[C@@H](COP(=O)(O)OP(=O)([O-])OC[C@H]3O[C@@H](n4cnc5c(N)ncnc54)[C@H](OP(=O)(O)O)[C@@H]3O)[C@H](O)[C@@H]2O)c1`, the Ratio in test [7] and in test [8] was 100 in each case. Besides, the Ratio IC50 in [1] was found to be 18.4; in test [4], 8.9. For the same compound, the EC50 in [2] amounted to 0.151 µM. Besides, the IC50 came out at 0.0068 µM in test [3] and 0.0042 µM in test [5]. Besides, the Ratio EC50 in test [6] came out at 5.9.

For `[N-]=[N+]=Nc1cc(C(=O)O)c[n+]([C@H]2O[C@@H](COP(=O)(O)OP(=O)([O-])OC[C@H]3O[C@@H](n4c(Br)nc5c(N)ncnc54)[C@H](OP(=O)(O)O)[C@@H]3O)[C@H](O)[C@@H]2O)c1`, the values for the Ratio IC50 in test [1] and in [4] were 1000 and 1220, respectively. Further, in test [2], the EC50 was determined as 1360 µM. The IC50 in test [3] amounted to 0.372 µM; in test [5] it was 0.576 µM. Further, the Ratio EC50 in [6] is 52800.

Take `CC(C)(C)OC(=O)NCCCc1cc(C(=O)O)c[n+]([C@H]2O[C@@H](COP(=O)(O)OP(=O)([O-])OC[C@H]3O[C@@H](n4cnc5c(N)ncnc54)[C@H](OP(=O)(O)O)[C@@H]3O)[C@H](O)[C@@H]2O)c1`: the Ratio IC50 in test [1] was 8840; in test [4] it was 2000. Besides, in test [2], the EC50 turned out to be 160 µM. Also, the IC50 in test [3] came to 3.27 µM; in [5], 0.942 µM. In [6], the Ratio EC50 stood at 6200.

For `Nc1ncnc2c1ncn2[C@@H]1O[C@H](COP(=O)(O)OP(=O)(O)OC[C@@H]2O[C@H]([n+]3cccc(C(=O)[O-])c3)[C@@H](O)[C@H]2O)[C@@H](O)[C@H]1OP(=O)(O)O` [NICOTINIC ACID ADENINE DINUCLEOTIDE PHOSPHATE], the values for the EC50 in test [2] and in test [9] were 0.0258 µM and 0.02 µM, respectively. In addition, the IC50 was found to be 0.00037 µM in test [3] and 0.00047 µM in test [5].

`CC(=O)Nc1cc(C(=O)O)c[n+]([C@H]2O[C@@H](COP(=O)(O)OP(=O)([O-])OC[C@H]3O[C@@H](n4cnc5c(N)ncnc54)[C@H](OP(=O)(O)O)[C@@H]3O)[C@H](O)[C@@H]2O)c1`: the Ratio IC50 in test [1] amounted to 40.5; in [4], 45.7. The EC50 in [2] turned out to be 0.626 µM. For the same compound, the IC50 in test [3] amounted to 0.015 µM; in test [5] it was 0.0215 µM. Besides, the Ratio EC50 in [6] worked out at 24.3.

For the compound `Nc1ncnc2c1nc(Br)n2[C@@H]1O[C@H](COP(=O)([O-])OP(=O)(O)OC[C@@H]2O[C@H]([n+]3cccc(C(=O)O)c3)[C@@H](O)[C@H]2O)[C@@H](O)[C@H]1OP(=O)(O)O`, the Ratio IC50 is 42.4 in test [1] and 32.6 in [4]. The EC50 in test [2] turned out to be 0.709 µM. Also, the IC50 in test [3] worked out at 0.0157 µM; in test [5], 0.0153 µM. Also, the Ratio EC50 in [6] was determined as 27.5.

Consider `[N-]=[N+]=Nc1nc2c(N)ncnc2n1[C@@H]1O[C@H](COP(=O)([O-])OP(=O)(O)OC[C@@H]2O[C@H]([n+]3cccc(C(=O)O)c3)[C@@H](O)[C@H]2O)[C@@H](O)[C@H]1OP(=O)(O)O`, for which the Ratio IC50 in test [1] came to 1.9; in test [4] it was 1.3. The EC50 in [2] was 0.0477 µM. Besides, the IC50 in test [3] came to 0.0007 µM; in test [5], 0.0006 µM. Further, in test [6], the Ratio EC50 was found to be 1.8.

For the compound `Nc1ncnc2c1ncn2[C@@H]1O[C@H](COP(=O)([O-])OP(=O)(O)OC[C@@H]2O[C@H]([n+]3cc(O)cc(C(=O)O)c3)[C@@H](O)[C@H]2O)[C@@H](O)[C@H]1OP(=O)(O)O`, the Ratio IC50 in [1] was determined as 51; in test [4] it was 49.1. Also, in test [2], the EC50 was found to be 1.93 µM. Besides, the IC50 in test [3] was 0.0189 µM; in [5] it was 0.0231 µM. The Ratio EC50 in [6] turned out to be 74.9.

As for `Nc1ncnc2c1ncn2[C@@H]1O[C@H](COP(=O)([O-])OP(=O)(O)OC[C@@H]2O[C@H]([n+]3cc(CCCO)cc(C(=O)O)c3)[C@@H](O)[C@H]2O)[C@@H](O)[C@H]1OP(=O)(O)O`, the Ratio IC50 in test [1] was 132; in test [4] it was 260. Also, in [2], the EC50 worked out at 4.43 µM. Moreover, the IC50 in test [3] worked out at 0.049 µM; in test [5], 0.122 µM. The Ratio EC50 in test [6] was determined as 172.

With `[N-]=[N+]=NCCCc1cc(C(=O)O)c[n+]([C@H]2O[C@@H](COP(=O)(O)OP(=O)([O-])OC[C@H]3O[C@@H](n4cnc5c(N)ncnc54)[C@H](OP(=O)(O)O)[C@@H]3O)[C@H](O)[C@@H]2O)c1`, the Ratio IC50 was 152 in [1] and 97 in test [4]. Further, the EC50 in test [2] came to 30.7 µM. For the same compound, the results for the IC50 in test [3] and in test [5] were 0.0563 µM and 0.0456 µM, respectively. Also, in [6], the Ratio EC50 is 1190.

With `NCCCc1cc(C(=O)O)c[n+]([C@H]2O[C@@H](COP(=O)(O)OP(=O)([O-])OC[C@H]3O[C@@H](n4cnc5c(N)ncnc54)[C@H](OP(=O)(O)O)[C@@H]3O)[C@H](O)[C@@H]2O)c1`, the values for the Ratio IC50 in test [1] and in test [4] were above 2e+06 and 1.43e+06, respectively. In addition, in test [2], the EC50 is above 1000 µM. In addition, the IC50 in test [3] was above 1000 µM; in [5], 674 µM. The Ratio EC50 in [6] is above 33300.
